MrgX1 ag = human MrgX1 receptor agonism, primary screen; MrgX1-HEK293 cells, Fluo-4 calcium fluorescence, agonist mode; stronger effect = higher value; 0.44% of 310,000 active; B-score at 10 µM; Q96LB2;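 active = calcium response B-score plate-corrected fluorescence ratio at least 3 library SD, with starting fluorescence B-score inside 5 SD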
Target sequence (Q96LB2 whole entry, looked up): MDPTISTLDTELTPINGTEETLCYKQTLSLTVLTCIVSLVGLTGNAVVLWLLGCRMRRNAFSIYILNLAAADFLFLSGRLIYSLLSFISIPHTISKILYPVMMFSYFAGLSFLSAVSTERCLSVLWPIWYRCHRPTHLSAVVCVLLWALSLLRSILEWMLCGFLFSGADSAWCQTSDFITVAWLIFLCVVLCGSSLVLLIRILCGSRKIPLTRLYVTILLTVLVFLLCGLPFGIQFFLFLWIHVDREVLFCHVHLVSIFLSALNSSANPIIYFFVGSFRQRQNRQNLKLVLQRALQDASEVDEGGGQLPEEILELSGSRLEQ
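Test system: Stable human MrgX1 HEK293 cell line | Schedule: Overnight plating before 1 h dye loading | Read-out basis: Baseline-normalised fluorescence change ratio, B-scored | Detection: Kinetic calcium dye fluorescence, Fluo-4 NW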
MrgX1 allo act = allosterically activates human MrgX1 receptor signaling; Q96LB2; MrgX1-HEK293, Fluo-4 calcium flux, FDSS; stronger effect = higher value; B-score at 10 µM; 0.63% of 310,000 active; AID 588675;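 active = plate-corrected calcium response at least 3 library SD above typical, normal starting fluorescence, not activating the receptor alone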;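 also: compound read alongside a low EC10 to EC30 dose of BAM8-22 agonist; peak minus trough fluorescence over baseline measured at the second addition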
MrgX1 antag = blocks BAM8-22 activation of human MrgX1 receptor. B-score at 10 µM. 1.3% of 310,000 active. AID 588676. MRGX1-HEK293 calcium flux, Fluo-4, BAM8-22 antagonism; stronger effect = lower value. Q96LB2;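 active = calcium-response B-score plate-corrected more than 3 library SD below zero, starting fluorescence within 5 deviations, no agonist response on first addition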;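 also: peak minus trough fluorescence over baseline after final BAM8-22 challenge near maximal dose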
RGS4 pot = potentiators or activators of RGS4 | B-score at 10 µM | 0.92% of 310,000 active | HEK293 M3R/inducible RGS4, carbachol calcium flux Fluo4; stronger effect = lower value | AID 463111;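 active = B-score of the integrated calcium signal more than 4 SD below the library mean, with starting fluorescence not abnormally high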;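 also: negative B-score means reduced calcium response which marks RGS4 activation or potentiation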
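Test system: HEK293 cells with stable M3R and inducible RGS4; also added: carbachol at ECmax as muscarinic agonist stimulus; schedule: dye loading 30 min 37 °C, buffer rest 30 min RT; technique: kinetic calcium fluorescence imaging with Fluo4-AM dye, 2 µM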
RGS4 block = inhibitors of human RGS4 | P49798 | HEK293 M3R/RGS4 inducible, Fluo-4 calcium flux; stronger effect = higher value; triggered by carbachol at its EC20 | B-score at 10 µM | 0.45% of 310,000 active | AID 463165;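 active = B-score, a plate-corrected calcium signal, over three deviations above library mean, with baseline fluorescence within five deviations of library mean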;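 also: RGS4 expression induced by doxycycline in cells with stable M3 receptor; B-score is computed from the integrated fluorescence ratio over baseline after carbachol; higher B-score means a larger calcium signal and so more RGS4 inhibition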
Target sequence (P49798 whole entry, looked up): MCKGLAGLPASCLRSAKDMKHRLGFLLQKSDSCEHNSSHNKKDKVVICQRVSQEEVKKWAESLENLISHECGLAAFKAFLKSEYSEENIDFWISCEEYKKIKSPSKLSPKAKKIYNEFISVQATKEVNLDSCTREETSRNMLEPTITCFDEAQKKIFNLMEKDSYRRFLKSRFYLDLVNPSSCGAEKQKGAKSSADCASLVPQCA
MrgX1 allo conf = reconfirmed allosteric activator of human MrgX1 receptor. 13% of 1,200 active. shares compounds with MrgX1 allo act. activation (ratio percentage), % at 10 µM. MrgX1-HEK293, Fluo-4 calcium fluorescence, FDSS. AID 602413;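 active = ratio at least 3 SD above the weak peptide control, stable starting fluorescence, no direct agonism earlier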;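 also: compound followed by low BAM8-22 agonist challenge near EC20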
HEK293 Ca flux = activity in parental HEK293 cells lacking MrgX1; shares compounds with MrgX1 antag; Fluo-4 calcium fluorescence, FDSS; fluorescence ratio F(max-min)/F0 at 10 µM; 2% of 4,000 active; AID 624111;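 active = duplicate-averaged calcium fluorescence ratio at least three times the standard deviation of buffer wells, a nonspecific response in parental cells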
HEK293 Ca counter = activity in parental HEK293 cells without MrgX1; shares compounds with MrgX1 antag; parental HEK293 calcium flux, Fluo-4 fluorescence ratio; stronger effect = higher value; fluorescence ratio F(max-min)/F0 at 10 µM; 0.4% of 4,000 active; AID 624114;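 active = calcium fluorescence ratio, averaged over duplicates, at least 3 SD of the buffer-well ratio, meaning a nonspecific response in receptor-free cells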;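 also: untransfected parental HEK293 lacking MrgX1 used as counterscreen for MrgX1 allosteric activators; fluorescence change taken during the second addition on a kinetic imager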
HEK293 Ca cntr2 = MrgX1 activator counter-screen hit in parental HEK293 cells | AID 624115 | Fluo-4 calcium fluorescence (FDSS); stronger effect = higher value | fluorescence ratio F(max-min)/F0 at 10 µM | shares compounds with MrgX1 antag | 8.7% of 4,000 active;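 active = calcium fluorescence ratio at least three times the spread of buffer wells, meaning a non-specific response in parental cells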
Of the large screens only hits and unclear results are named; the others gave an inactive call (follow-up assays come after a bar, where shown); ! = a repeat was not active. Compounds with a hit are over-represented: about 3.5% of the library has one in this group of screens.

COC(=O)C1CSC(C(=O)OC)N1C(=O)Nc1ccccc1 (stereo not drawn)	none
O=C(Cn1cccc1C(=O)c1ccccc1)NCCN1CCCCCC1	none
CC(C)CC(CO)N1CCN(C(=O)c2cccc(C(F)(F)F)c2)CCC1=O (stereo not drawn)	MrgX1 allo act 10 | MrgX1 allo conf inactive | HEK293 Ca flux inactive | HEK293 Ca counter inactive | HEK293 Ca cntr2 inactive
Cc1ccn2c(=O)c(C(=O)NC3CCCCC3C)c(O)nc2c1 (stereo not drawn)	MrgX1 allo act 9.3 | MrgX1 allo conf inactive | HEK293 Ca flux inactive | HEK293 Ca counter inactive | HEK293 Ca cntr2 inactive
Cc1ccc(N=C2C(=O)Nc3ccc(Br)cc32)cc1	none
CC(=O)Nc1nnc(COc2ccccc2)s1	none
COC(=O)c1scc(C)c1NC(=O)Cc1ccccc1	none
CSCC[C@H](NC(=O)[C@@H]1Cc2ccccc2CN1)C(=O)NC1CCCC1	MrgX1 allo act 8.5 | MrgX1 allo conf inactive | HEK293 Ca flux inactive | HEK293 Ca counter inactive | HEK293 Ca cntr2 inactive
Cc1cc(NC(=O)c2sccc2C)n(-c2nc3ccccc3[nH]2)n1	none
CCCCCc1ccc(OCCCC[n+]2ccc(C)cc2)c(CCCCC)c1	none
CSC1=NSC2=NC(=O)/C(=C\c3cccs3)C(=N)N12	MrgX1 allo act 26.7 | MrgX1 allo conf 14.8% | HEK293 Ca flux inactive | HEK293 Ca counter inactive | HEK293 Ca cntr2 inactive
CCSc1nc2ccccc2c(=O)n1Cc1ccc(F)cc1	MrgX1 allo act 9.8 | MrgX1 allo conf inactive | HEK293 Ca flux inactive | HEK293 Ca counter inactive | HEK293 Ca cntr2 inactive
Cn1c(=O)c2c(nc(CN3CCc4ccccc4C3)n2Cc2ccccc2F)n(C)c1=O	MrgX1 allo act 25 | MrgX1 allo conf 38% | HEK293 Ca flux inactive | HEK293 Ca counter inactive | HEK293 Ca cntr2 inactive
Cc1n[nH]c(C)c1Cc1c(F)cccc1Cl	MrgX1 allo act 25 | MrgX1 allo conf 16% | HEK293 Ca flux inactive | HEK293 Ca counter inactive | HEK293 Ca cntr2 inactive
Oc1ccc(Oc2ncc(Cl)cc2Cl)cc1	MrgX1 allo act 8.84 | MrgX1 allo conf inactive | HEK293 Ca flux inactive | HEK293 Ca counter inactive | HEK293 Ca cntr2 inactive
CCC(=O)Nc1ccc(C(=O)Cn2ncc(Cl)c(Cl)c2=O)cc1	none
COCCCn1c(SCC(=O)OC2CCCCC2)nnc1-c1ccco1	none
CC(C)(C)C(=O)COC(=O)c1ccc(O)cc1	none
CCOCCCNC(=S)N(CCCN(C)C)Cc1cc2cc3c(cc2[nH]c1=O)OCCO3	none
O=C(NC12CC3CC(CC(C3)C1)C2)c1ccccc1O	MrgX1 allo act 9.83 | MrgX1 allo conf inactive | HEK293 Ca flux inactive | HEK293 Ca counter inactive | HEK293 Ca cntr2 inactive
COC(=O)C(NC(C)=O)(Nc1nc2c(C)cc(C)cc2s1)C(F)(F)F (stereo not drawn)	MrgX1 allo act 17.1 | MrgX1 allo conf inactive | HEK293 Ca flux inactive | HEK293 Ca counter inactive | HEK293 Ca cntr2 inactive
CSc1cccc(NS(=O)(=O)c2cn(C)cn2)c1	MrgX1 allo act 11.9 | MrgX1 allo conf inactive | HEK293 Ca flux inactive | HEK293 Ca counter inactive | HEK293 Ca cntr2 inactive
CC12CCC(C(=O)Nc3cccc(Cl)c3Cl)([C@H](Br)C1=O)C2(C)C (stereo partly drawn)	none
COc1ccc(OC)c(S(=O)(=O)Nc2ccc(OCC(=O)O)cc2)c1	none
O=C1c2cccc(OCC(=O)N3CCCc4ccccc43)c2CCN1Cc1cccnc1	MrgX1 allo act 18 | MrgX1 allo conf inactive | HEK293 Ca flux inactive | HEK293 Ca counter inactive | HEK293 Ca cntr2 inactive
CCOC(=O)c1cccc(NC(=O)CCc2ccccc2)c1	MrgX1 allo act 8.08 | MrgX1 allo conf inactive | HEK293 Ca flux inactive | HEK293 Ca counter inactive | HEK293 Ca cntr2 inactive
COc1ccc2[nH]c(=O)c(CN(Cc3cccs3)C(=S)Nc3cccc(C)c3)cc2c1	none
CCOc1ccccc1NC(=O)CCS(=O)(=O)c1cccc2nonc12	MrgX1 allo act 7.5 (no result: RGS4 pot, RGS4 block) | MrgX1 allo conf inactive | HEK293 Ca flux inactive | HEK293 Ca counter inactive | HEK293 Ca cntr2 inactive
CCOC(=O)c1cc(-c2cccnc2)nn1-c1ccccc1	none
CN1C(=O)/C(=C/c2ccccc2OCc2ccccc2)NC1=S	none
CCOC(=O)c1sc(NC(=O)CSc2nc3c(cc2C#N)CCCCCC3)c(C#N)c1C	none
CCN(c1cccc(C)c1)S(=O)(=O)c1ccc(-n2cccn2)cc1	MrgX1 allo act 7 | MrgX1 allo conf inactive | HEK293 Ca flux inactive | HEK293 Ca counter inactive | HEK293 Ca cntr2 inactive
CCN1CCSc2ccc(C(=O)NCc3ccc(OC(C)C)cc3)cc21	none
O=C(Nc1nccs1)C1C2/C=C\CCCCC21 (stereo not drawn)	MrgX1 allo act 12 | MrgX1 allo conf inactive | HEK293 Ca flux inactive | HEK293 Ca counter inactive | HEK293 Ca cntr2 inactive
NC(=S)N/N=C/c1coc2c(ccc3ccccc32)c1=O	none
Cc1c(Cl)cccc1NC(=S)/C(=C(\[O-])c1ccc(Cl)s1)[n+]1ccccc1	none
O=C(/C=C/c1ccc([N+](=O)[O-])s1)N1CCCCC1	none
OCC1CCCN(c2ncnc3scc(-c4ccccc4)c23)C1 (stereo not drawn)	MrgX1 allo act 6.48 | MrgX1 allo conf inactive | HEK293 Ca flux inactive | HEK293 Ca counter inactive | HEK293 Ca cntr2 inactive
O=C(COC(=O)c1ccc(S(=O)(=O)NCc2ccco2)cc1)Nc1ccc(Cl)cn1	MrgX1 allo act 8.12 | MrgX1 allo conf inactive | HEK293 Ca flux inactive | HEK293 Ca counter inactive | HEK293 Ca cntr2 inactive
COCc1cc(N2CCN(c3ccccc3F)CC2)nc(-c2ccccc2)n1	none
CC(=O)N1CCc2c(sc3c2c(=O)n(Cc2ccccc2)c(=O)n3CC(=O)NCC2CCCO2)C1 (stereo not drawn)	none
COc1ccc(Cl)cc1S(=O)(=O)N1CCN(c2ccc(F)cc2)CC1	MrgX1 allo act 16.7 | MrgX1 allo conf inactive | HEK293 Ca flux inactive | HEK293 Ca counter inactive | HEK293 Ca cntr2 inactive
CC(CSc1nc2ccccc2s1)Cn1c(N2CCCC2)nc2c1c(=O)[nH]c(=O)n2C (stereo not drawn)	none
CN(CC(=O)Nc1cccc(F)c1)C(=O)C1CCN(S(=O)(=O)c2ccc3c(c2)OCCO3)CC1	none
O=C(NCCc1ccccc1)C(=O)c1c(-c2ccccc2)[nH]c2ccccc12	MrgX1 allo act 11 | MrgX1 allo conf inactive | HEK293 Ca flux inactive | HEK293 Ca counter inactive | HEK293 Ca cntr2 inactive
COc1ccc(NCC(=O)Nc2ccc(Br)cc2F)c(OC)c1	MrgX1 allo act 9.21 | MrgX1 allo conf inactive | HEK293 Ca flux inactive | HEK293 Ca counter inactive | HEK293 Ca cntr2 inactive

Compound activity deposited in PubChem BioAssay by Johns Hopkins Ion Channel Center.
